Assay results reported in ChEMBL document CHEMBL5357072, “Structural Modification of Noscapine via Photoredox/Nickel Dual Catalysis for the Discovery of S-Phase Arresting Agents” (ACS Med Chem Lett, 2024).

What was measured:
Assay type in all cases: functional
Conditions in all cases: read-out: GI
U-251 = test: Antiproliferative activity against human U-251 cells assessed as cell growth inhibition at 10 uM incubated for 48 hrs by CCK8 assay relative to control
Outline: (§1)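 Single-concentration screen of six cancer cell lines. Cells were exposed to 10 μM compound and growth was measured by CCK-8 assay. Results are reported as inhibition rate at 10 μM.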

A549 = test: Antiproliferative activity against human A549 cells assessed as cell growth inhibition at 10 uM incubated for 48 hrs by CCK8 assay relative to control; outline: as §1
HeLa = test: Antiproliferative activity against human HeLa cells assessed as cell growth inhibition at 10 uM incubated for 48 hrs by CCK8 assay relative to control; outline: as §1
NB-4 = test: Antiproliferative activity against human NB4 cells assessed as cell growth inhibition at 10 uM incubated for 48 hrs by CCK8 assay relative to control; outline: as §1
JeKo-1 = test: Antiproliferative activity against human JeKo-1 cells assessed as cell growth inhibition at 10 uM incubated for 48 hrs by CCK8 assay relative to control; outline: as §1
MOLM-13 = test: Antiproliferative activity against human MOLM-13 cells assessed as cell growth inhibition at 10 uM incubated for 48 hrs by CCK8 assay relative to control; outline: as §1

COc1ccc2c(c1OC)C(=O)O[C@@H]2[C@H]1c2c(c(CCCCCC#N)c3c(c2OC)OCO3)CCN1C(=O)OC(C)(C)C
inhibition of growth at 10 µM (U-251): 19.1% | inhibition of growth at 10 µM (A549): < 5% | inhibition of growth at 10 µM (HeLa): 16.1% | inhibition of growth at 10 µM (NB-4): 14.1% | inhibition of growth at 10 µM (JeKo-1): 19.9% | inhibition of growth at 10 µM (MOLM-13): 46.3%

COc1ccc2c(c1OC)C(=O)O[C@@H]2[C@H]1c2c(c(C3COC3)c3c(c2OC)OCO3)CCN1C(=O)OC(C)(C)C
inhibition of growth at 10 µM (U-251): 12.3% | inhibition of growth at 10 µM (A549): < 5% | inhibition of growth at 10 µM (HeLa): 14.9% | inhibition of growth at 10 µM (NB-4): 9.21% | inhibition of growth at 10 µM (JeKo-1): 13.3% | inhibition of growth at 10 µM (MOLM-13): 11.7%

COc1ccc2c(c1OC)C(=O)O[C@@H]2[C@H]1c2c(c(CCNC(=O)OC(C)(C)C)c3c(c2OC)OCO3)CCN1C(=O)OC(C)(C)C
inhibition of growth at 10 µM (U-251): < 5% | inhibition of growth at 10 µM (A549): < 5% | inhibition of growth at 10 µM (HeLa): < 5% | inhibition of growth at 10 µM (NB-4): 29.9% | inhibition of growth at 10 µM (JeKo-1): 14% | inhibition of growth at 10 µM (MOLM-13): 43.5%

COc1ccc2c(c1OC)C(=O)O[C@@H]2[C@H]1c2c(c(CCCc3ccccc3)c3c(c2OC)OCO3)CCN1C(=O)OC(C)(C)C
inhibition of growth at 10 µM (U-251): < 5% | inhibition of growth at 10 µM (A549): < 5% | inhibition of growth at 10 µM (HeLa): < 5% | inhibition of growth at 10 µM (NB-4): 25.1% | inhibition of growth at 10 µM (JeKo-1): 13.7% | inhibition of growth at 10 µM (MOLM-13): 63.2%

COc1ccc2c(c1OC)C(=O)O[C@@H]2[C@H]1c2c(c(CC3CCOCC3)c3c(c2OC)OCO3)CCN1C(=O)OC(C)(C)C
inhibition of growth at 10 µM (U-251): 13.2% | inhibition of growth at 10 µM (A549): < 5% | inhibition of growth at 10 µM (HeLa): 23% | inhibition of growth at 10 µM (NB-4): 4.77% | inhibition of growth at 10 µM (JeKo-1): 20.4% | inhibition of growth at 10 µM (MOLM-13): 48.4%

COc1ccc2c(c1OC)C(=O)O[C@@H]2[C@H]1c2c(c(C3CCN(C(=O)OC(C)(C)C)C3)c3c(c2OC)OCO3)CCN1C(=O)OC(C)(C)C (some centres undefined)
inhibition of growth at 10 µM (U-251): < 5% | inhibition of growth at 10 µM (A549): 17.7% | inhibition of growth at 10 µM (HeLa): < 5% | inhibition of growth at 10 µM (NB-4): 22.1% | inhibition of growth at 10 µM (JeKo-1): 14.9% | inhibition of growth at 10 µM (MOLM-13): 54.8%

COc1ccc2c(c1OC)C(=O)O[C@@H]2[C@H]1c2c(c(C3CCC(C)(C)CC3)c3c(c2OC)OCO3)CCN1C(=O)OC(C)(C)C
inhibition of growth at 10 µM (U-251): < 5% | inhibition of growth at 10 µM (A549): < 5% | inhibition of growth at 10 µM (HeLa): < 5% | inhibition of growth at 10 µM (NB-4): 29.6% | inhibition of growth at 10 µM (JeKo-1): 7.49% | inhibition of growth at 10 µM (MOLM-13): 47.6%

COc1ccc2c(c1OC)C(=O)O[C@@H]2[C@H]1c2c(c(CC3CN(C(=O)OC(C)(C)C)C3)c3c(c2OC)OCO3)CCN1C(=O)OC(C)(C)C
inhibition of growth at 10 µM (U-251): < 5% | inhibition of growth at 10 µM (A549): 10.6% | inhibition of growth at 10 µM (HeLa): < 5% | inhibition of growth at 10 µM (NB-4): 63.1% | inhibition of growth at 10 µM (JeKo-1): 48% | inhibition of growth at 10 µM (MOLM-13): 59%

CCOP(=O)(CCc1c2c(c(OC)c3c1OCO3)[C@H]([C@H]1OC(=O)c3c1ccc(OC)c3OC)N(C(=O)OC(C)(C)C)CC2)OCC
inhibition of growth at 10 µM (U-251): < 5% | inhibition of growth at 10 µM (A549): < 5% | inhibition of growth at 10 µM (HeLa): < 5% | inhibition of growth at 10 µM (NB-4): 6.64% | inhibition of growth at 10 µM (JeKo-1): 12.1% | inhibition of growth at 10 µM (MOLM-13): 31.1%

COc1ccc2c(c1OC)C(=O)O[C@@H]2[C@H]1c2c(c(CCCNC(=O)OC(C)(C)C)c3c(c2OC)OCO3)CCN1C(=O)OC(C)(C)C
inhibition of growth at 10 µM (U-251): < 5% | inhibition of growth at 10 µM (A549): < 5% | inhibition of growth at 10 µM (HeLa): < 5% | inhibition of growth at 10 µM (NB-4): 28.9% | inhibition of growth at 10 µM (JeKo-1): 10.6% | inhibition of growth at 10 µM (MOLM-13): 48.2%

COCCCc1c2c(c(OC)c3c1OCO3)[C@H]([C@H]1OC(=O)c3c1ccc(OC)c3OC)N(C(=O)OC(C)(C)C)CC2
inhibition of growth at 10 µM (U-251): < 5% | inhibition of growth at 10 µM (A549): < 5% | inhibition of growth at 10 µM (HeLa): < 5% | inhibition of growth at 10 µM (NB-4): 27.2% | inhibition of growth at 10 µM (JeKo-1): 23.3% | inhibition of growth at 10 µM (MOLM-13): 30.4%

COc1ccc2c(c1OC)C(=O)O[C@@H]2[C@H]1c2c(c(CCCC(F)(F)F)c3c(c2OC)OCO3)CCN1C(=O)OC(C)(C)C
inhibition of growth at 10 µM (U-251): < 5% | inhibition of growth at 10 µM (A549): < 5% | inhibition of growth at 10 µM (HeLa): < 5% | inhibition of growth at 10 µM (NB-4): 31.5% | inhibition of growth at 10 µM (JeKo-1): 25.6% | inhibition of growth at 10 µM (MOLM-13): 36%

COc1ccc2c(c1OC)C(=O)O[C@@H]2[C@H]1c2c(c(C3CCCCC3)c3c(c2OC)OCO3)CCN1C(=O)OC(C)(C)C
inhibition of growth at 10 µM (U-251): < 5% | inhibition of growth at 10 µM (A549): < 5% | inhibition of growth at 10 µM (HeLa): < 5% | inhibition of growth at 10 µM (NB-4): 6.53% | inhibition of growth at 10 µM (JeKo-1): < 5% | inhibition of growth at 10 µM (MOLM-13): 46.1%

COc1ccc2c(c1OC)C(=O)O[C@@H]2[C@H]1c2c(c(CC3CCC3)c3c(c2OC)OCO3)CCN1C(=O)OC(C)(C)C
inhibition of growth at 10 µM (U-251): < 5% | inhibition of growth at 10 µM (A549): < 5% | inhibition of growth at 10 µM (HeLa): < 5% | inhibition of growth at 10 µM (NB-4): 8.8% | inhibition of growth at 10 µM (JeKo-1): 6.67% | inhibition of growth at 10 µM (MOLM-13): 53.1%
